Screening data from PubChem BioAssay.
Rows were chosen to be rich in hits. Some 3% of all compounds tested hit in one or more screens of this group.
PfG6PD inh – PfG6PD (Plasmodium falciparum) enzyme inhibition; PfGluPho enzyme, NADPH resazurin-diaphorase fluorescence; inhibition, % at 20 µM; hit rate 0.78% among 350,000;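 active = inhibition reaching at least a set limit at 20 µM in the primary screen, cut at about 59% in these data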
MC4R antag cAMP – antagonists of human melanocortin 4 receptor (MC4R); P32245; AID 540295; MC4R-expressing cells, MTII-stimulated cAMP, LANCE TR-FRET; hit rate 0.48% among 360,000; inhibition, % at 6.5 µM;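 active = inhibition above its plate's cutoff, the mean of tested wells on that plate plus 3 SD, cut at about 29% in these data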
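Test system: U2OS cells stably expressing human melanocortin 4 receptor (MC4R); also added: Melanotan II challenge; compound: 6.5 µM single dose; timing: 30-min compound preincubation, 1-h Melanotan II challenge, 1-h detection, room temperature; signal: Eu-cAMP/anti-cAMP TR-FRET, emission 671 nm; repeats: one well per compound, no replicates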
Beta2AR agonist – human beta-2 adrenergic receptor agonism by FAP; P07550; Am2.2-beta2AR cells, FAP receptor internalization, flow cytometry; response, % (test concentration not listed); hit rate 0.43% among 340,000;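 active = response above a set limit, near 3 SD of response in nonfluorescent compounds, cut at about 42% in these data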
ABHD5 PLIN5 PPI – ABHD5-PLIN5 protein interaction inhibition; Q00G26+Q8WTS1; Split G. princeps luciferase complementation, luminescence, 4 h; inhibition, % at 4 µM; hit rate 0.78% among 360,000;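 active = inhibition above the mean inhibition across every tested compound plus 3 SD, cut at about 22% in these data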
Target sequence (Q00G26 whole entry, looked up): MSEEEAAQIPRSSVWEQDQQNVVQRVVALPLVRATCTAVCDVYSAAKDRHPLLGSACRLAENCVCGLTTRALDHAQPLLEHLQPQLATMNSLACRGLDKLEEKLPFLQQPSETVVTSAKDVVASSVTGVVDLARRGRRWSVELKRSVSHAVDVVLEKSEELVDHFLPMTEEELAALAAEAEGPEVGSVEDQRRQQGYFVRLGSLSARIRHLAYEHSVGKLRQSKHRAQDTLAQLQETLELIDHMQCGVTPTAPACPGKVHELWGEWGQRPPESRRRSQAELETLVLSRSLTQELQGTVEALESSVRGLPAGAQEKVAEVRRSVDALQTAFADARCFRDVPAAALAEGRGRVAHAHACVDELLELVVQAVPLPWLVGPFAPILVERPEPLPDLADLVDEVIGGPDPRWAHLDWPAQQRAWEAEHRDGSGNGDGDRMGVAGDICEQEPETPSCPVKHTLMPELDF
Target sequence (Q8WTS1 whole entry, looked up): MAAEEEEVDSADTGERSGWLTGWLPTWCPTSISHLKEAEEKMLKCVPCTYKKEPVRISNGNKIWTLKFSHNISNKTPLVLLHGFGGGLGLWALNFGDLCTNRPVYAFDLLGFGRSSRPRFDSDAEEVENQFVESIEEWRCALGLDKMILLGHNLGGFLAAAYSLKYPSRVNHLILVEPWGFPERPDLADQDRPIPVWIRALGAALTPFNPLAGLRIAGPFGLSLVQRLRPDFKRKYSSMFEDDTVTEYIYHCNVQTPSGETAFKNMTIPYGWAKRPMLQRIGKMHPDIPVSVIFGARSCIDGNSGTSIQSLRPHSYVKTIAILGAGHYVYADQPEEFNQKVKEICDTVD
MC4R barr agon – activates human MC4R beta-arrestin recruitment; P32245; U2OS MC4R beta-arrestin complementation, luminescence; percent of melanotan II response, DMSO zero; activation, % at 8.9 µM; hit rate 0.98% among 360,000; AID 540308;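 active = activation above a per-plate cutoff, the mean activation of sample wells on that plate plus 3 SD, cut at about 8% in these data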
PfGluPho conf – PfG6PD inhibition, single-dose confirmed. recombinant PfGluPho, NADPH-diaphorase-resazurin fluorescence. shares compounds with PfG6PD inh. hit rate 34% among 2,400. inhibition, % at 20 µM. AID 504753;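 active = inhibition of at least 50% at 20 µM in any single replicate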
Diaphorase 10uM – inhibits diaphorase or oxidizes, flagging false PfG6PD hits. diaphorase-coupled resazurin reduction, fluorescence, NADPH 10 uM. hit rate 39% among 820. AID 504862. inhibition, % at 20 µM. shares compounds with PfG6PD inh;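 active = average inhibition reaching 50% or more with the compound at 20 µM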;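 also: resorufin red fluorescence formed as diaphorase reduces resazurin using NADPH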
Diaph ctr 30uM – diaphorase inhibition or oxidation at 30 uM NADPH | inhibition, % at 20 µM | AID 504863 | hit rate 29% among 820 | shares compounds with PfG6PD inh | Diaphorase/resazurin coupled assay, resorufin fluorescence;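 active = inhibition averaging 50% or more, tested at 20 µM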
cAMP nonselect – nonselective cAMP signaling inhibitor, MC4R antagonist counter-screen | shares compounds with MC4R antag cAMP | parental U2OS, forskolin cAMP, LANCE TR-FRET | inhibition, % at 6.5 µM | hit rate 26% among 1,600 | AID 602193;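 active = mean inhibition over triplicates above the low-control well mean plus 3 SD, set per campaign, cut at about 13% in these data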;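 also: signal is single emission at 671 nm which falls as cellular cAMP rises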
MC4R antag conf – human MC4R cAMP antagonism confirmation; shares compounds with MC4R antag cAMP; MC4R-expressing cells, MTII-stimulated cAMP, TR-FRET; inhibition, % at 6.5 µM; hit rate 27% among 1,600; in the data active = inhibition above about 29%
MC4R barr conf – human MC4R beta-arrestin agonism confirmation | activation, % at 8.9 µM | AID 602192 | hit rate 31% among 2,400 | U2OS MC4R beta-arrestin recruitment, luminescence; scaled DMSO 0%, Melanotan II 100% | shares compounds with MC4R barr agon;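 active = mean activation across replicates above the hit cutoff set in the earlier primary screen, cut at about 8% in these data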
MOR-DOR barr ag – counter-screen for MC4R agonists: agonists of mu-delta opioid heterodimer; shares compounds with MC4R barr agon; U2OS PathHunter beta-arrestin, beta-gal luminescence; percent of deltorphin B response, DMSO zero; activation, % at 9.2 µM; hit rate 5.8% among 2,400; AID 602194;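 active = mean activation across replicates exceeds the hit threshold derived in the earlier primary screen, cut at about 18% in these data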
Hits are given with their value.

Cc1ccccc1N/C(SCc1cccc(Br)c1)=C(/C#N)C(N)=O was read as PfG6PD inh 97.3, MC4R antag cAMP inactive, Beta2AR agonist inactive, ABHD5 PLIN5 PPI inactive, MC4R barr agon 22.5, PfGluPho conf 67.0, Diaphorase 10uM 60.6, Diaph ctr 30uM inactive, MC4R barr conf inactive and MOR-DOR barr ag inactive.
`Cn1c(CNc2nc3ccccc3n2CCN2CCCCC2)nc2ccccc21` gave PfG6PD inh inactive, MC4R antag cAMP inactive, Beta2AR agonist inactive, ABHD5 PLIN5 PPI inactive and MC4R barr agon inactive.
`COc1ccc(C(=O)c2coc3c2C(=O)C(=O)c2ccccc2-3)cc1` gave PfG6PD inh 111.2, MC4R antag cAMP inactive, Beta2AR agonist inactive, ABHD5 PLIN5 PPI inactive, MC4R barr agon 16.9, PfGluPho conf 104.3, Diaphorase 10uM 97.2, Diaph ctr 30uM 91.6, MC4R barr conf inactive and MOR-DOR barr ag inactive.
`CC(=O)Nc1ccc(C(=O)N2CCCC(c3cc(C(=O)NCc4ccccc4)no3)C2)cc1` (centres undefined) gave MC4R antag cAMP inactive, ABHD5 PLIN5 PPI inactive and MC4R barr agon inactive.
For Cn1c(CC(=O)Nc2ccc(F)cc2)nnc1SCC(=O)Nc1nncs1 the results were PfG6PD inh inactive, MC4R antag cAMP inactive, Beta2AR agonist inactive, ABHD5 PLIN5 PPI inactive and MC4R barr agon inactive.
CN(C)C(=O)/C(C#N)=C\c1cc(Br)c(Sc2ccc(Cl)cc2)o1 was read as PfG6PD inh 106.6, MC4R antag cAMP inactive, Beta2AR agonist inactive, ABHD5 PLIN5 PPI inactive, MC4R barr agon 13.8, PfGluPho conf inactive, MC4R barr conf inactive and MOR-DOR barr ag inactive.
For N=C(N)c1ccc(N=Nc2c(O)ccc3c2[nH]c2ccccc23)cc1 the results were PfG6PD inh 78.2, MC4R antag cAMP inactive, Beta2AR agonist inactive, ABHD5 PLIN5 PPI inactive, MC4R barr agon 10.0, PfGluPho conf inactive, MC4R barr conf 10.1 and MOR-DOR barr ag inactive.
`O=C(CSc1ccccc1)Nc1nnc(COc2ccc(Cl)cc2)s1` gave PfG6PD inh 78.3, MC4R antag cAMP inactive, Beta2AR agonist inactive, ABHD5 PLIN5 PPI inactive, MC4R barr agon 18.0, PfGluPho conf inactive, MC4R barr conf inactive and MOR-DOR barr ag inactive.
Screening O=C(COC(=O)Cc1ccccc1F)NC(=O)NC1CCCC1 returned PfG6PD inh inactive, MC4R antag cAMP inactive, Beta2AR agonist inactive, ABHD5 PLIN5 PPI inactive and MC4R barr agon inactive.
Screening COc1ccc(NC(=O)CSc2nnc(-c3cccc(O)c3)o2)cc1 returned PfG6PD inh 80, MC4R antag cAMP inactive, Beta2AR agonist inactive, ABHD5 PLIN5 PPI inactive, MC4R barr agon inactive and PfGluPho conf inactive.
C(=N\NC1=Nc2cccc3cccc1c23)/c1ccccc1 was read as PfG6PD inh 66.2, MC4R antag cAMP inactive, Beta2AR agonist inactive, ABHD5 PLIN5 PPI inactive, MC4R barr agon 13.7, PfGluPho conf inactive, MC4R barr conf inactive and MOR-DOR barr ag inactive.
Screening CCCCNc1c(-c2cccc(-c3cc(C(C)=O)cs3)c2)nc2ccc(C)cn12 returned PfG6PD inh 66.6, MC4R antag cAMP 50.2, Beta2AR agonist inactive, ABHD5 PLIN5 PPI inactive, MC4R barr agon 19.1, PfGluPho conf inactive, cAMP nonselect inactive, MC4R antag conf inactive, MC4R barr conf 23.8 and MOR-DOR barr ag inactive.
For CCNc1ccc(S(=O)(=O)C(F)(F)F)cc1NC(=O)C12CCC(CC1)C2 the results were PfG6PD inh inactive, MC4R antag cAMP inactive, Beta2AR agonist inactive, ABHD5 PLIN5 PPI inactive and MC4R barr agon inactive.
`CCOC(=O)c1nn(-c2ccccc2C)c(=O)c2c(N)scc12` gave PfG6PD inh inactive, MC4R antag cAMP inactive, Beta2AR agonist inactive, ABHD5 PLIN5 PPI inactive and MC4R barr agon inactive.
Clc1ccc(Cl)c(-c2nn3c(COc4ccccc4)nnc3s2)c1 was read as PfG6PD inh 60.3, MC4R antag cAMP inactive, Beta2AR agonist inactive, ABHD5 PLIN5 PPI inactive, MC4R barr agon 17.2, PfGluPho conf inactive, MC4R barr conf 11.4 and MOR-DOR barr ag inactive.
For O=C(/C=C/c1ccc(O)c([N+](=O)[O-])c1)c1ccc2ccccc2c1 the results were PfG6PD inh inactive, MC4R antag cAMP inactive, Beta2AR agonist inactive, ABHD5 PLIN5 PPI inactive and MC4R barr agon inactive.
For COc1ccc2[nH]c3c(C)c4ccncc4c(C)c3c2c1 the results were PfG6PD inh 60.3, MC4R antag cAMP inactive, Beta2AR agonist inactive, ABHD5 PLIN5 PPI inactive, MC4R barr agon 13.7, PfGluPho conf inactive, MC4R barr conf 28.1 and MOR-DOR barr ag inactive.
`CCn1c(C)nc2cc(C(=O)N/N=C/c3ccc(O)c(O)c3O)ccc21` gave PfG6PD inh 85, MC4R antag cAMP inactive, Beta2AR agonist inactive, ABHD5 PLIN5 PPI inactive, MC4R barr agon inactive, PfGluPho conf 90, Diaphorase 10uM 86 and Diaph ctr 30uM 89.
Screening O=C(O)c1cccc(-c2ccc(/C=N/Nc3ccc([N+](=O)[O-])cc3)o2)c1 returned PfG6PD inh inactive, MC4R antag cAMP inactive, Beta2AR agonist inactive, ABHD5 PLIN5 PPI inactive and MC4R barr agon inactive.
For Cc1cc2c(cc1S(=O)(=O)Nc1cccc(F)c1)n(C)c(=O)c(=O)n2C the results were PfG6PD inh inactive, MC4R antag cAMP inactive, Beta2AR agonist inactive, ABHD5 PLIN5 PPI inactive and MC4R barr agon inactive.
Screening CCOc1ccc(NC(=NCc2ccc3c(c2)OCO3)SC2CC(=O)N(c3ccc(OCC)cc3)C2=O)cc1 (centres undefined) returned PfG6PD inh inactive, MC4R antag cAMP inactive, Beta2AR agonist inactive, ABHD5 PLIN5 PPI inactive and MC4R barr agon inactive.
`O=C(Nc1ccccc1)NC1(C(=O)NCc2cccs2)CCCCC1` gave PfG6PD inh inactive, MC4R antag cAMP inactive, Beta2AR agonist inactive, ABHD5 PLIN5 PPI inactive and MC4R barr agon inactive.
